Assay [1] concerns Staphylococcus aureus. The assay is described as follows: Antibacterial activity against Staphylococcus aureus ATCC 29213 at undecaprenyl-phosphate/test compound molar ratio 0.5 to 2 preincubated with undecaprenyl-phosphate for 30 mins followed by bacterial inoculation measured after overnight incubation. In kind it is functional. Put shortly:
(§1)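 Test agent at 4x or 8x its broth MIC mixed with lipid II or C55-P (2x or 0.5x molar excess over compound) in MHII broth with 0.05% tween-80, 30 min at rt; exponential S. aureus ATCC 29213 then added to final OD600 0.001. Overnight at 37 °C; growth judged by eye and plate-reader absorbance. Run two or three times.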

The next assay has as its system Enterococcus faecalis. The experiment in a line: Antibacterial activity against […] Enterococcus faecalis ATCC 29212 after 20 hrs by broth microdilution method. In kind it is functional. Conditions: ATCC 29212, 20 h. In a few lines: (§2)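 Broth microdilution per CLSI in cation-adjusted Mueller-Hinton broth with 0.002% polysorbate 80. Analogues were made up as 10 mg/mL DMSO stocks, then diluted in MHB. Inoculum approx. 5×10^5 cells/mL. Incubated 20 h at 37°C; MIC taken as the lowest concentration with no visible growth. Run three times.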
Background: Broth dilution looks for growth in wells or tubes with falling amounts of substance.

In assay [2] the test system is Staphylococcus aureus. The experiment in a line: Antibacterial activity against methicillin-sensitive Staphylococcus aureus TH 4806 after 20 hrs by broth microdilution method. The note with it: TH 4806, 20 h. In kind it is functional. In a few lines:
as §2

Assay [3] has as its system Streptococcus pneumoniae. The experiment in a line: Antibacterial activity against Streptococcus pneumoniae D39 infected in C57BL/6J mouse at 1 x 10^4 cfu/mouse assessed as mouse survival rate at 1 to 5 mg/kg, iv administered 1 hr post infection measured after 48 hrs relative to control. In kind it is functional. Put shortly: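 C57BL/6J female mice, 6-8 weeks, infected i.p. with 0.2 mL S. pneumoniae D39 suspension (1×10^4 c.f.u. per mouse), an inoculum giving at least 90% mortality within 48 h; 6 per group. Single i.v. dose 1 h post-infection at 5, 2 or 1 mg per kg in PBS:Cremophor-EL:DMSO (94:5:1); vehicle and vancomycin (5 mg per kg) controls. Survival scored at 48 h; log-rank test.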

The test system of assay [4] is Staphylococcus aureus. The assay is described as follows: Antibacterial activity against Staphylococcus aureus ATCC 29213 at lipid 2/test compound molar ratio 0.5 preincubated with lipid 2 for 30 mins followed by bacterial inoculation measured after overnight incubation. Format: functional. In a few lines: as §1
Assay [5] concerns Staphylococcus aureus. The experiment in a line: Antibacterial activity against methicillin-resistant Staphylococcus aureus BAA-1695 after 20 hrs by broth microdilution method. In kind it is functional. The note with it: BAA-1695, 20 h. Put shortly: as §2
Another assay has as its system Streptococcus pyogenes. The experiment in a line: Antibacterial activity against Streptococcus pyogenes ATCC 19615 after 20 hrs by broth microdilution method. Format: functional. The note with it: ATCC 19615, 20 h. In a few lines: (§3)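 CLSI broth microdilution in cation-adjusted Mueller-Hinton broth with 3% lysed horse blood for streptococci and 0.002% polysorbate 80. Compounds taken from 10 mg/mL DMSO stocks and diluted in broth. Inoculum about 5×10^5 cells/mL. After 20 h at 37 °C, MIC read as lowest concentration with no visible growth. Done three times.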

Assay [6] can be described thus: Binding affinity to Bacillus subtilis UDP-MurNAc-L-Ala-gamma-DGlu-meso-Dap-D-Ala-D-Ala by ITC method. Put shortly:
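Park's nucleotide was isolated from Bacillus subtilis. ITC run at 25 °C in DMSO:H2O (85:15). The lipid II analogue (0.375 mM) was titrated into 0.025 mM test compound.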

The test system of assay [7] is Streptococcus pneumoniae. The assay is described as follows: Antibacterial activity against Streptococcus pneumoniae D39 infected in C57BL/6J mouse at 5 x 10^4 cfu/mouse assessed as reduction of bacterial burden in blood at 1 to 5 mg/kg, iv administered 1 hr post infection measured after 12 to 22 hrs relative to control. In kind it is functional. Put shortly: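 Female C57BL/6J mice, 6-8 weeks, 4 per group, given 0.2 mL S. pneumoniae D39 i.p. (5×10^4 c.f.u. per mouse). At 1 h post-infection a single i.v. dose of 5 or 1 mg/kg was given in PBS:Cremophor-EL:DMSO (94:5:1). Vehicle and vancomycin 5 mg/kg groups were included. Blood c.f.u. counted at 12, 18 and 22 h.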

The nature of assay [8]: Binding affinity to undecaprenyl-phosphate at 1 to 4 nmol after 30 mins by TLC method. In a few lines:
(§4)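 Lipid II or C55-P (1 nmol) incubated with 1, 2, 3 or 4 nmol compound in 50 mM Tris/HCl pH 7.5, 30 min at rt. Extracted twice with pyridinium acetate (6 M, pH 4.2)/butanol (1:2), then washed with butanol-saturated water. Organic phase run on silica TLC in chloroform/methanol/water/ammonia (88:48:10:1) and stained with phosphomolybdic acid; loss of lipid band scored. Done twice.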

Assay [9] has as its system Streptococcus pneumoniae. The assay is described as follows: Antibacterial activity against Streptococcus pneumoniae D39 after 20 hrs by broth microdilution method. In kind it is functional. Conditions: D39, 20 h. Put shortly: as §3
The nature of assay [10]: Binding affinity to lipid 2 at 4 nmol after 30 mins by TLC method. In a few lines:
as §4

In assay [11] the test system is Staphylococcus aureus. The experiment in a line: Antibacterial activity against Staphylococcus aureus ATCC 29213 at lipid 2/test compound molar ratio 2 preincubated with lipid 2 for 30 mins followed by bacterial inoculation measured after overnight incubation. Format: functional. Put shortly: as §1
Assay [12] in a line: Binding affinity to lipid 2 at 1 to 4 nmol after 30 mins by TLC method. In a few lines: as §4

Structures are written as SMILES. pKd: −log10 of the molar value. Converted amounts (≈) assume the structure as drawn. The source made the active and inactive calls. The calls are words filed in the database; no cut-off is given here.

For orientation: MIC means the lowest concentration that inhibits growth of the organism. The pKd is the Kd on a negative log10 scale, so that one unit is a factor of ten. A low value points to a high Kd. `CC[C@@H](C)[C@@H](NC(=O)[C@@H](CCC(N)=O)NC(=O)[C@H](CO)NC(=O)[C@@H](NC(=O)[C@H](N)Cc1ccc(-c2ccccc2)cc1)[C@@H](C)CC)C(=O)N[C@H](C(=O)N[C@@H](CO)C(=O)N[C@H]1C(=O)N[C@@H](C)C(=O)N[C@@H](CCCCN)C(=O)N[C@@H]([C@@H](C)CC)C(=O)O[C@H]1C)[C@@H](C)CC`: the result with Staphylococcus aureus [1] and with Staphylococcus aureus [4] was Active. Besides, the MIC with Enterococcus faecalis was 0.5 µg/mL (≈ 0.391 µM); in the assay with Staphylococcus aureus [2], 0.5 µg/mL (≈ 0.391 µM); in the assay on Staphylococcus aureus [5], 0.5 µg/mL (≈ 0.391 µM); in the assay on Streptococcus pyogenes, less than 0.25 µg/mL; in the assay with Streptococcus pneumoniae [9], less than 0.032 µg/mL. In addition, in the assay on Streptococcus pneumoniae [3], the Survival came out at 100%. Besides, the pKd in [6] was 4.64. For the same compound, in the assay with Streptococcus pneumoniae [7], the Activity is 6 deltalog10CFU/ml. Also, the result (in assay [8]; in assay [10]; with Staphylococcus aureus [11]) was inactive.
On to `CC[C@@H](C)[C@@H](NC(=O)[C@@H](CCC(N)=O)NC(=O)[C@H](CO)NC(=O)[C@@H](NC(=O)[C@H](N)Cc1ccc(-c2ccccc2)cc1)[C@@H](C)CC)C(=O)N[C@H](C(=O)N[C@@H](CO)C(=O)N[C@H]1C(=O)N[C@@H](C)C(=O)N[C@@H](CCCCN)C(=O)N[C@@H]([C@@H](C)CC)C(=O)N[C@H]1C)[C@@H](C)CC`, for which the outcome (with Staphylococcus aureus [1]; in assay [12]; with Staphylococcus aureus [4]) was Active. Moreover, the minimal inhibitory concentration (MIC) against Enterococcus faecalis was 0.5 µg/mL (≈ 0.391 µM); against Staphylococcus aureus [2], 0.25 µg/mL (≈ 0.196 µM); against Staphylococcus aureus [5], 0.25 µg/mL (≈ 0.196 µM); with Streptococcus pyogenes, less than 0.25 µg/mL; with Streptococcus pneumoniae [9], less than 0.032 µg/mL. Moreover, the outcome (in assay [8]; in the assay on Staphylococcus aureus [11]) was inactive.

For the origin of these results see ChEMBL document CHEMBL4043311, “Developing Equipotent Teixobactin Analogues against Drug-Resistant Bacteria and Discovering a Hydrophobic Interaction between Lipid II and Teixobactin” (J Med Chem, 2018).
